The values below come from ChEMBL document CHEMBL3875203, “Small molecule mimics of DFTamP1, a database designed anti-Staphylococcal peptide” (Bioorg Med Chem, 2017).

Data set [1] can be described thus: Hemolytic activity against human RBC after 1 hr. It counts as ADME, cell-based, Erythrocyte. The conditions noted are these: human red blood cells. Put shortly: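 Human red blood cells were washed three times in normal saline (800 g, 10 min) and made up as a 2% suspension. After centrifugation, supernatant absorbance was read at 545 nm. Lysis was set at 100% for 1% Triton X-100 and 0% for untreated cells; HL50 is the 50% hemolytic concentration.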

The subject of data set [2] is Staphylococcus aureus. Kind of data set: Antibacterial activity against Staphylococcus aureus Newman after 20 hrs by microdilution method. It counts as functional. Put shortly: (§1)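 Incubated ~20 h at 37°C, then read at 630 nm. MIC is the lowest concentration with no detectable growth. Daptomycin assays had 2 mM Ca²⁺ added to the medium. Repeated several times by different investigators.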
A general note: Broth dilution looks for growth in wells or tubes with falling amounts of substance.

Data set [3] relates to Pseudomonas aeruginosa. As to the kind of experiment: Antibacterial activity against Pseudomonas aeruginosa PAO1 after 20 hrs by microdilution method. Format: functional. The conditions noted are these: PAO1, 20 h. Put shortly: as §1
Data set [4] concerns Staphylococcus aureus. Kind of data set: Antibacterial activity against methicillin-resistant Staphylococcus aureus USA300 LAC after overnight incubation by broth microdilution method. Format: functional. Put shortly: (§2)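 MIC = lowest concentration with no detectable growth. pH series run at pH 6.8, 7.4 and 8.0. Daptomycin wells carried 2 mM Ca²⁺. Repeated by different investigators on different dates.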

Data set [5] has as its system Pseudomonas aeruginosa. Kind of data set: Antibacterial activity against Pseudomonas aeruginosa PAO1 after overnight incubation by broth microdilution method. Format: functional.
The subject of data set [6] is Staphylococcus aureus. Kind of data set: Antibacterial activity against Staphylococcus aureus UAMS-1 after 20 hrs by microdilution method. Particulars: UAMS-1, 20 h. It counts as functional. Put shortly: as §1
Data set [7] can be described thus: Retention time of the compound by HPLC method. Format: physicochemical.
For data set [8], the system named is Staphylococcus aureus. Kind of data set: Antibacterial activity against Staphylococcus aureus Mu50 after 20 hrs by microdilution method. Particulars: Mu50, 20 h. It counts as functional. Put shortly:
as §1

In data set [9] the test system is Staphylococcus aureus. Kind of data set: Antibacterial activity against methicillin-resistant Staphylococcus aureus USA300 after 20 hrs by microdilution method. Format: functional. Particulars: USA300, 20 h. The essentials:
as §2

The subject of data set [10] is Escherichia coli. As to the kind of experiment: Antibacterial activity against Escherichia coli K-12 after overnight incubation by broth microdilution method. Format: functional.
For a further data set, the system named is Klebsiella pneumoniae. As to the kind of experiment: Antibacterial activity against Klebsiella pneumoniae ATCC 13883 after 20 hrs by microdilution method. It counts as functional. Particulars: ATCC 13883, 20 h. Put shortly:
as §1

For data set [11], the system named is Staphylococcus aureus. Kind of data set: Antibacterial activity against Staphylococcus aureus USA400 after 20 hrs by microdilution method. Particulars: USA400, 20 h. It counts as functional. The essentials: as §1
For data set [12], the system named is Staphylococcus aureus. Kind of data set: Antibacterial activity against Staphylococcus aureus USA200 after 20 hrs by microdilution method. Format: functional. Particulars: USA200, 20 h. Put shortly: as §1
Data set [13] can be described thus: Therapeutic index, ratio of HC50 for human RBC to MIC for methicillin-resistant Staphylococcus aureus USA300. The conditions noted are these: human red blood cells, read-out: TI. Put shortly:
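Supernatant hemoglobin read at 545 nm; 1% Triton X-100 = 100% lysis, untreated = 0%. HL50 divided by USA300 MIC gives the selectivity index.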

The subject of data set [14] is Staphylococcus aureus. Kind of data set: Ratio of MIC for methicillin-resistant Staphylococcus aureus USA300 in presence of 100 mM NaCl to MIC for methicillin-resistant Staphylococcus aureus USA300 in absence of 100 mM NaCl. It counts as functional. Put shortly:
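Broth microdilution MIC against S. aureus USA300 in TSB with and without 100 mM NaCl. Inoculum 10⁶ CFU/mL exponential-phase cells, ~20 h at 37°C, OD630 read-out, no-growth endpoint. Ratio of MIC with salt to MIC without salt.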

Data set [15] concerns Staphylococcus aureus. Kind of data set: Induction of membrane damage in methicillin-resistant Staphylococcus aureus USA300 measured for 90 mins by propidium iodide staining based fluorescence spectroscopic analysis. Format: functional.
Data set [16] concerns Escherichia coli. Kind of data set: Antibacterial activity against Escherichia coli ATCC 25922 after 20 hrs by microdilution method. Format: functional. Particulars: ATCC 25922, 20 h. Put shortly:
as §1

The subject of data set [17] is Staphylococcus aureus. Kind of data set: Inhibition of surface attachment by methicillin-resistant Staphylococcus aureus USA300 assessed as reduction in biofilm formation after 4 hrs by XTT assay. It counts as functional.
Data set [18] has as its system Staphylococcus aureus. As to the kind of experiment: Inhibition of methicillin-resistant Staphylococcus aureus USA300 preformed biofilms after 24 hrs by XTT assay. Format: functional. The essentials: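 USA300 biofilms formed for 24 h on polystyrene wells, washed, then treated with compounds for 24 h. Remaining biofilm quantified by XTT reduction (2 h, 37°C, absorbance 450 nm, medium-plus-XTT blank). Compared with untreated control.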
A general note: Formazan colour is commonly taken as a measure of viable cells.

The test system of data set [19] is Staphylococcus aureus. As to the kind of experiment: Induction of membrane damage in methicillin-resistant Staphylococcus aureus USA300 measured up to 90 mins by propidium iodide staining based fluorescence spectroscopic analysis.
Data set [20] relates to Staphylococcus aureus. Kind of data set: Antibacterial activity against methicillin-resistant Staphylococcus aureus USA300 after 20 hrs at pH 6.8 to 8 by microdilution method. It counts as functional. The essentials: as §2

≈ marks a conversion by molar mass, not a printed value. Calls of active or inactive are those of the source. The calls are words filed in the database; no cut-off is given here.

As a reminder, the HC50 is the concentration giving 50% haemolysis. Read a low HC50 as more damage to red cells. A word on the MIC: it is the least concentration at which growth counts as inhibited. Low readings indicate greater potency, high ones weaker potency. In data set [1], `CS(=O)(=O)O.CS(=O)(=O)O.c1cc2c(C3(c4c[nH]c5cc(C6=NCCN6)ccc45)CCCCC3)c[nH]c2cc1C1=NCCN1` came in with an HC50 at 1 h of 150 to 300 µM. Moreover, the minimal inhibitory concentration (MIC) in the data set with Staphylococcus aureus [2] was 6.2 µM; against Pseudomonas aeruginosa [3], more than 50 µM; with Staphylococcus aureus [4], 6.2 µM; against Pseudomonas aeruginosa [5] it was 100 µM; with Staphylococcus aureus [6], 25 µM; in the data set on Staphylococcus aureus [8], 6.2 µM. In addition, the MIC in the data set with Staphylococcus aureus [9] is 6.2 µM; in the data set on Escherichia coli [10] it was more than 200 µM; in the data set on Klebsiella pneumoniae it was more than 50 µM; in the data set with Staphylococcus aureus [11] it was 6.2 µM; in the data set on Staphylococcus aureus [12], 6.2 µM; against Escherichia coli [16], more than 50 µM. This compound gave a Retention_time in [7] of 11.276 min. The selectivity ratio in [13] was in the range of 24 to 48. Further, the Ratio entry in the data set with Staphylococcus aureus [14] is given as “<=2”. The outcome in the data set with Staphylococcus aureus [15] was Active.

`Brc1cccc(Br)c1C(c1c[nH]c2cc(C3=NCCN3)ccc12)c1c[nH]c2cc(C3=NCCN3)ccc12.CS(=O)(=O)O.CS(=O)(=O)O` returned an HC50 at 1 h in data set [1] of 150 µM. Further, the MIC was 3.1 to 6.2 µM against Staphylococcus aureus [2]; more than 50 µM in the data set with Pseudomonas aeruginosa [3]; 6.2 µM in the data set with Staphylococcus aureus [6]; 6.2 µM in the data set on Staphylococcus aureus [8]; 3.1 to 12.5 µM in the data set with Staphylococcus aureus [9]; more than 50 µM with Klebsiella pneumoniae. For the same compound, the values for the MIC against Staphylococcus aureus [11], in the data set with Staphylococcus aureus [12] and against Escherichia coli [16] were 3.1 µM, 3.1 µM and more than 50 µM, respectively. Moreover, the Retention_time in data set [7] turned out to be 11.159 min. In data set [13], the selectivity ratio fell in the range of 24 to 48. For the same compound, in the data set with Staphylococcus aureus [15], the result was Active.

Consider `CS(=O)(=O)O.CS(=O)(=O)O.Clc1ccc(C(c2c[nH]c3cc(C4=NCCN4)ccc23)c2c[nH]c3cc(C4=NCCN4)ccc23)cc1`, for which, in [1], the HC50 at 1 h came to 150 µM. The MIC in the data set on Staphylococcus aureus [2] was 6.2 µM; with Pseudomonas aeruginosa [3], 25 µM; in the data set with Staphylococcus aureus [6], 12.5 µM; in the data set on Staphylococcus aureus [8], 6.2 µM; against Staphylococcus aureus [9] it was 3.1 to 6.2 µM; in the data set on Klebsiella pneumoniae, more than 50 µM. Further, the MIC was 6.2 µM in the data set with Staphylococcus aureus [11], 6.2 µM with Staphylococcus aureus [12] and more than 50 µM in the data set with Escherichia coli [16]. This compound also displayed a Retention_time in [7] of 11.491 min. Also, the selectivity ratio in data set [13] lay in the range of 24 to 48. The Ratio entry in the data set on Staphylococcus aureus [14] is listed as “<=2”. Further, the outcome in the data set with Staphylococcus aureus [15] was Active.

For `CCCC(CCC)(c1c[nH]c2cc(C3=NCCN3)ccc12)c1c[nH]c2cc(C3=NCCN3)ccc12.CS(=O)(=O)O.CS(=O)(=O)O`, in data set [1], the HC50 at 1 h was 150 µM. The MIC with Staphylococcus aureus [2] was 3.1 µM; in the data set with Pseudomonas aeruginosa [3], more than 50 µM; against Staphylococcus aureus [6], 12.5 to 25 µM; against Staphylococcus aureus [8] it was 3.1 µM; against Staphylococcus aureus [9], 1.6 to 3.1 µM; in the data set on Klebsiella pneumoniae it was more than 50 µM. In addition, the MIC with Staphylococcus aureus [11] is 3.1 µM; with Staphylococcus aureus [12], less than 1.5 µM; with Escherichia coli [16] it was more than 50 µM. For the same compound, the “inhibition (INH)” value in the data set on Staphylococcus aureus [17] is given as 40%; in the data set on Staphylococcus aureus [18], 50%. The compound further gave a Retention_time in data set [7] of 12.102 min. Besides, the outcome with Staphylococcus aureus [19] and in the data set with Staphylococcus aureus [20] was Active. Besides, the selectivity ratio in data set [13] lay within 48 to 96. In addition, the Ratio result with Staphylococcus aureus [14] is “<=2”.

Turning to `CS(=O)(=O)O.CS(=O)(=O)O.Clc1cccc(Cl)c1C(c1c[nH]c2cc(C3=NCCN3)ccc12)c1c[nH]c2cc(C3=NCCN3)ccc12`, in [1], the HC50 at 1 h came to 300 µM. Further, the MIC in the data set on Staphylococcus aureus [2] is 12.5 µM; in the data set with Pseudomonas aeruginosa [3] it was more than 50 µM; with Staphylococcus aureus [6] it was more than 25 µM; against Staphylococcus aureus [8], more than 25 µM; with Staphylococcus aureus [9] it was 6.2 to 12.5 µM; in the data set on Klebsiella pneumoniae it was more than 50 µM. Also, the MIC is 12.5 µM in the data set on Staphylococcus aureus [11], 12.5 µM in the data set on Staphylococcus aureus [12] and more than 50 µM in the data set on Escherichia coli [16]. This compound displayed a Retention_time in data set [7] of 10.973 min. In data set [13], the selectivity ratio was 24 to 48. In addition, in the data set on Staphylococcus aureus [14], the Ratio entry is “<=2”. Also, the result with Staphylococcus aureus [15] was Active.

For H-GLLSLLSLLGKLL-NH2, the figures for the MIC against Staphylococcus aureus [4], against Pseudomonas aeruginosa [5] and against Escherichia coli [10] were 3.1 µM, more than 120 µM and more than 120 µM, respectively.

For the compound `CCCCCCCCCC(=O)N[C@@H](Cc1c[nH]c2ccccc12)C(=O)N[C@@H](CC(N)=O)C(=O)N[C@@H](CC(=O)O)C(=O)N[C@@H]1C(=O)NCC(=O)N[C@@H](CCCN)C(=O)N[C@@H](CC(=O)O)C(=O)N[C@H](C)C(=O)N[C@@H](CC(=O)O)C(=O)NCC(=O)N[C@H](CO)C(=O)N[C@@H]([C@H](C)CC(=O)O)C(=O)N[C@@H](CC(=O)c2ccccc2N)C(=O)O[C@@H]1C` [DAPTOMYCIN], the MIC is more than 12.5 µM against Staphylococcus aureus [6]; 3.1 µM (≈ 5.02 µg/mL) against Staphylococcus aureus [8]; 0.78 µM (≈ 1.26 µg/mL) with Staphylococcus aureus [9]; 0.78 µM (≈ 1.26 µg/mL) in the data set on Staphylococcus aureus [11]; 0.78 µM (≈ 1.26 µg/mL) against Staphylococcus aureus [12]. The result in the data set with Staphylococcus aureus [15] was Active.
